# Laboratory results taken from ChEMBL document CHEMBL3352450, “Indazole-type alkaloids from Nigella sativa seeds exhibit antihyperglycemic effects via AMPK activation in vitro” (J Nat Prod, 2014).
# Tests used:
# HepG2 [1] = test: Toxicity against human HepG2 cells at 100 uM; assay type: cell-based; settings: hepg2, 100 µM
# HepG2 [2] = test: Increase in glucose consumption in human HepG2 cells grown under low-glucose medium assessed as reduction in glucose levels at 25 uM incubated for 7 hrs by glucose assay; assay type: functional; parameters: scale not given: the % may be the effect or the level left
# Summary of the method: (§1)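 HepG2 cells (kept in high-glucose DMEM with 10% FBS) were seeded at 4.0 × 10^4 cells/well for 8 h. They were then held overnight in low-glucose ([…]) medium with 2 mM glutamine and 1% FBS. Treatment lasted 7 h in that medium, with DMSO stocks and 0.1% DMSO as solvent control. Medium glucose was read by colorimetric kit at 490 nm, with 3 replicates, as mean ± SD.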
# [3] = biological target: AMP-activated protein kinase, AMPK (Homo sapiens) (UniProt P54646+O43741+P54619+Q9UGJ0+Q9Y478+Q13131+Q9UGI9); test: Increase in AMPK phosphorylation in human HepG2 cells at 25 to 100 uM incubated for 24 hrs by Western blotting method; assay type: cell-based
# Summary of the method: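 HepG2 cells were grown in 6-well plates for 8 h, then held overnight in low-glucose medium and treated for 24 h. Lysis was in RIPA buffer with BCA protein assay. 20 μg/lane was run on 8% SDS-PAGE and blotted to PVDF, blocked in 5% milk, and probed overnight for p-AMPK (Thr172), AMPK and β-actin. HRP secondary was applied for 1 h, with ECL detection on film.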
# HepG2 [4] = test: Increase in glucose consumption in human HepG2 cells grown under low-glucose medium assessed as reduction in glucose levels at 1 mM incubated for 7 hrs by glucose assay; assay type: functional; parameters: scale not given: the % may be the effect or the level left; summary of the method: as §1
Activity [3],Structure (SMILES),Activity (HepG2 [1]),Activity (HepG2 [2]),Activity (HepG2 [4])
,COc1cc(C)cc2c1c(-c1ccc(O)cc1)[n+]1n2CCCC1,Non-toxic,8%,
,C[C@@]1(O)CC(=O)c2c(n3[n+](c2-c2ccc(O)cc2)CCCC3)C1,Non-toxic,8%,
Dose-dependent effect,COc1cc(C)cc2c1c[n+]1n2CCCC1,Non-toxic,8%,
,Cc1cc(O)c2c(-c3ccc(O)cc3)[n+]3n(c2c1)CCCC3,Non-toxic,8%,
,CN(C)C(=N)NC(=N)N [METFORMIN],,,24%
,Cc1cc(O)c2c[n+]3n(c2c1)CCCC3,Non-toxic,8%,
Dose-dependent effect,COc1cc(C)cc2c1c(-c1ccc(O[C@@H]3O[C@H](CO)[C@@H](O)[C@H](O)[C@H]3O)cc1)[n+]1n2CCCC1,Non-toxic,29%,
